Reference: ChEMBL document CHEMBL1157326, “Nortriterpenoids from Schisandra lancifolia” (J Nat Prod, 2006)
≈ marks a conversion by molar mass, not a printed value.

Tests used:
[1] = Cytotoxicity against human C8166 cells by MTT method; assay type: cell-based
Procedure, shortened: (§1)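 C8166 cells were used for both assays, with AZT as the positive control. Protection from HIV-1 cytopathic effect gave the EC50, and MTT viability on the same cells, run in parallel, gave the CC50.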

[2] = test system: Human immunodeficiency virus 1; assay: Antiviral activity against HIV1 3B in human C8166 cells assessed as inhibition of virus-induced cytopathic effect; assay type: functional, organism-based; conditions: Human immunodeficiency virus 1, 3B; procedure, shortened: as §1
[3] = Selectivity index, CC50 for human C8166 cells to EC50 for HIV1 3B; assay type: toxicity, cell-based; conditions: read-out: Ratio CC50/EC50
Procedure, shortened: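 The ratio is built from a CC50 (MTT viability of C8166 cells) and an EC50 (inhibition of HIV-1 cytopathic effect in C8166 cells), both determined in parallel.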

| Structure (SMILES) | CC50 [1] [µg/mL] | EC50 [2] [µg/mL] | selectivity ratio [3] |
| --- | --- | --- | --- |
| Cc1cn([C@H]2C[C@H](N=[N+]=[N-])[C@@H](CO)O2)c(=O)[nH]c1=O [ZIDOVUDINE] | > 200 | 0.0033 (≈ 0.0123 µM) | > 60600 |
| C[C@@H]1C(=O)[C@@]2(C)CC[C@]34C[C@]56OC(=O)C[C@H]5OC(C)(C)[C@@H]6C[C@H](O)[C@H]3C(=O)[C@@]3(O[C@H]5[C@H](OC(=O)[C@]5(C)O)[C@@H]1[C@H]32)O4 [LANCIFODILACTONE L] | > 200 | 100 (≈ 178 µM) | > 2 |
| C[C@@H]1C(=O)[C@@]2(C)CC[C@]34C[C@]56OC(=O)C[C@H]5OC(C)(C)[C@@H]6CC=C3C(=O)[C@@]3(O[C@H]5[C@H](OC(=O)[C@]5(C)O)[C@@H]1[C@H]32)O4 [LANCIFODILACTONE N] | 186 (≈ 343 µM) | 77.6 (≈ 143 µM) | 2.4 |
| CC1=C[C@@H]([C@H]2[C@H](C)C(=O)[C@@]3(C)CC[C@]45C[C@]67OC(=O)C[C@H]6OC(C)(C)[C@@H]7CC=C4C(=O)[C@@](O)(O5)[C@@H]23)OC1=O [LANCIFODILACTONE K] | > 200 | 78.5 (≈ 149 µM) | > 2.55 |
| CC(=O)O[C@H]1C[C@H]2C(C)(C)O[C@@H]3CC(=O)O[C@@]32C[C@]23CC[C@]4(C)C(=O)[C@@H](C)[C@H]([C@@H]5C=C(C)C(=O)O5)[C@@H]4[C@](O)(O2)C(=O)[C@H]13 [LANCIFODILACTONE J] | > 200 | 88.3 (≈ 151 µM) | > 2.26 |
| CC1=C2[C@H]3OC(=O)[C@@H](C)[C@H]3O[C@]34O[C@@]5(CC[C@](C)(C1=O)[C@H]23)C[C@]12OC(=O)C[C@H]1OC(C)(C)[C@@H]2C[C@H](O)[C@H]5C4=O [LANCIFODILACTONE M] | > 200 | 76.6 (≈ 141 µM) | > 2.61 |
| CC1=C[C@@H]([C@H]2[C@H](C)C(=O)[C@@]3(C)CC[C@]45C[C@]67OC(=O)C[C@H]6OC(C)(C)[C@@H]7C[C@H](O)[C@H]4C(=O)[C@@](O)(O5)[C@@H]23)OC1=O [LANCIFODILACTONE I] | > 200 | 96.4 (≈ 177 µM) | > 2.08 |
